Results reported in ChEMBL document CHEMBL2086296, “Synthesis of novel quinoline-2-one based chalcones of potential anti-tumor activity” (Eur J Med Chem, 2012).

Assays:
MOLT-4 [1] = experiment: (§1) Cytotoxicity against human MOLT4 cells after 24 hrs by SRB assay; type: functional; settings: MOLT-4, 24 h
Outline: (§2)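 NCI 60-line screen. Cells in RPMI 1640 with 5% FBS and 2 mM L-glutamine, seeded at 5,000–40,000 cells/well by doubling time, then incubated 24 h at 37 °C, 5% CO2 before dosing. Time-zero plates fixed with TCA at drug addition. DMSO stocks diluted in medium with gentamicin to five concentrations, […]. Protein read by SRB staining. GI50, TGI and LC50 derived relative to control and time-zero.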

HOP-62 [2] = experiment: (§3) Cytotoxicity against human HOP62 cells after 24 hrs by SRB assay; type: functional; settings: HOP-62, 24 h; outline: as §2
HOP-92 [3] = experiment: (§4) Cytotoxicity against human HOP92 cells after 24 hrs by SRB assay; type: functional; settings: HOP-92, 24 h; outline: as §2
HCT-15 [4] = experiment: (§5) Cytotoxicity against human HCT15 cells after 24 hrs by SRB assay; type: functional; settings: HCT-15, 24 h; outline: as §2
SW-620 = experiment: Cytotoxicity against human SW620 cells after 24 hrs by SRB assay; type: functional; settings: SW-620, 24 h
Outline: (§6)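 NCI 60-cell screen. Cells are grown in RPMI 1640 with 5% FBS and 2 mM L-glutamine and seeded at 5,000–40,000 cells/well according to doubling time. They are preincubated 24 h at 37 °C in 5% CO2, and Tz plates are TCA-fixed at drug addition. Drug stock is in DMSO, diluted in medium with gentamicin, and tested at five concentrations (100, 10, 1.0, 0.1, […]). Protein is read by SRB staining. GI50, TGI and LC50 are derived relative to time-zero and control wells.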

HCC 2998 [5] = experiment: (§7) Cytotoxicity against human HCC2998 cells after 24 hrs by SRB assay; type: functional; settings: HCC 2998, 24 h; outline: as §2
SF-295 = experiment: Cytotoxicity against human SF295 cells after 24 hrs by SRB assay; type: functional; settings: SF-295, 24 h; outline: as §2
SF-539 = experiment: Cytotoxicity against human SF539 cells after 24 hrs by SRB assay; type: functional; settings: SF-539, 24 h; outline: as §2
U-251 = experiment: Cytotoxicity against human U251 cells after 24 hrs by SRB assay; type: functional; settings: U-251, 24 h; outline: as §6
UACC-257 = experiment: Cytotoxicity against human UACC257 cells after 24 hrs by SRB assay; type: functional; settings: UACC-257, 24 h; outline: as §6
SK-MEL-2 = experiment: Cytotoxicity against human SK-MEL-2 cells after 24 hrs by SRB assay; type: functional; settings: SK-MEL-2, 24 h; outline: as §2
SK-MEL-28 = experiment: Cytotoxicity against human SK-MEL-28 cells after 24 hrs by SRB assay; type: functional; settings: SK-MEL-28, 24 h; outline: as §2
OVCAR-5 [6] = experiment: (§8) Cytotoxicity against human OVCAR5 cells after 24 hrs by SRB assay; type: functional; settings: OVCAR-5, 24 h; outline: as §2
CAKI-1 [7] = experiment: (§9) Cytotoxicity against human CAKI-1 cells after 24 hrs by SRB assay; type: functional; settings: CAKI-1, 24 h; outline: as §2
TK-10 [8] = experiment: (§10) Cytotoxicity against human TK10 cells after 24 hrs by SRB assay; type: functional; settings: TK-10, 24 h; outline: as §6
[9] = Cytotoxicity against human Hs 578T cells after 24 hrs by SRB assay; type: functional; outline: as §2
RPMI-8226 = experiment: Cytotoxicity against human RPMI8226 cells after 24 hrs by SRB assay; type: cell-based; settings: rpmi-8226, 24 h
Outline: (§11)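 NCI 60-cell screen. Cells grown in RPMI 1640 with 5% FBS and 2 mM L-glutamine, seeded at 5,000–40,000 cells/well, preincubated 24 h at 37 °C in 5% CO2. Drug stock in DMSO, diluted in medium with gentamicin; five final concentrations, 100, 10, 1.0, 0.1 and […]. Time-zero plates were TCA-fixed. Protein read by SRB staining; GI50, TGI and LC50 taken relative to time-zero.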

MOLT-4 [10] = experiment: as §1; type: cell-based; settings: molt-4, 24 h; outline: as §11
HOP-62 [11] = experiment: as §3; type: cell-based; settings: hop-62, 24 h; outline: as §11
NCI-H23 = experiment: Cytotoxicity against human NCI-H23 cells after 24 hrs by SRB assay; type: cell-based; settings: nci-h23, 24 h; outline: as §11
NCI-H522 = experiment: Cytotoxicity against human NCI-H522 cells after 24 hrs by SRB assay; type: cell-based; settings: nci-h522, 24 h; outline: as §11
HOP-92 [12] = experiment: as §4; type: cell-based; settings: hop-92, 24 h; outline: as §11
HCT-116 = experiment: Cytotoxicity against human HCT116 cells after 24 hrs by SRB assay; type: cell-based; settings: hct-116, 24 h; outline: as §11
HCT-15 [13] = experiment: as §5; type: cell-based; settings: hct-15, 24 h; outline: as §11
HT-29 = experiment: Cytotoxicity against human HT-29 cells after 24 hrs by SRB assay; type: cell-based; settings: ht-29, 24 h; outline: as §11
KM12 = experiment: Cytotoxicity against human KM12 cells after 24 hrs by SRB assay; type: cell-based; settings: km12, 24 h; outline: as §11
HCC 2998 [14] = experiment: as §7; type: cell-based; settings: hcc 2998, 24 h; outline: as §11
SF-268 = experiment: Cytotoxicity against human SF268 cells after 24 hrs by SRB assay; type: cell-based; settings: sf-268, 24 h; outline: as §11
SNB-19 = experiment: Cytotoxicity against human SNB19 cells after 24 hrs by SRB assay; type: cell-based; settings: snb-19, 24 h
Outline: (§12)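 NCI 60-cell-line screen: cells grown in RPMI 1640 with 5% FBS and 2 mM L-glutamine, seeded at 5,000–40,000 cells/well by doubling time, and preincubated 24 h at 37 °C in 5% CO2. Time-zero plates were TCA-fixed. DMSO stocks were diluted in medium with gentamicin to five concentrations (100, 10, 1.0, 0.1, […]). Protein was read by SRB, and GI50, TGI and LC50 were derived against time-zero.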

SNB-75 = experiment: Cytotoxicity against human SNB75 cells after 24 hrs by SRB assay; type: cell-based; settings: snb-75, 24 h; outline: as §12
NCI/ADR-RES = experiment: Cytotoxicity against human NCI/ADR-RES cells after 24 hrs by SRB assay; type: cell-based; outline: as §11
OVCAR-8 = experiment: Cytotoxicity against human OVCAR8 cells after 24 hrs by SRB assay; type: cell-based; settings: ovcar-8, 24 h; outline: as §11
OVCAR-5 [15] = experiment: as §8; type: cell-based; settings: ovcar-5, 24 h; outline: as §11
CAKI-1 [16] = experiment: as §9; type: cell-based; settings: caki-1, 24 h; outline: as §11
TK-10 [17] = experiment: as §10; type: cell-based; settings: tk-10, 24 h; outline: as §12
786-0 = experiment: Cytotoxicity against human 786-0 cells after 24 hrs by SRB assay; type: cell-based; settings: 786-0, 24 h; outline: as §11
MCF7 = experiment: Cytotoxicity against human MCF7 cells after 24 hrs by SRB assay; type: cell-based; settings: mcf7, 24 h; outline: as §11
BT-549 = experiment: Cytotoxicity against human BT549 cells after 24 hrs by SRB assay; type: cell-based; settings: bt-549, 24 h; outline: as §11
T47D = experiment: Cytotoxicity against human T47D cells after 24 hrs by SRB assay; type: cell-based; outline: as §12

## COc1ccc(C(=O)/C=C/c2cc3ccccc3[nH]c2=O)cc1
MOLT-4 [1]
  GI50: 3.39 µM
  TGI: > 100 µM
HOP-62 [2]
  GI50: 3.68 µM
  TGI: 11.6 µM
HOP-92 [3]
  GI50: 2.97 µM
  TGI: 8.76 µM
HCT-15 [4]
  GI50: 3.18 µM
  TGI: 21.1 µM
SW-620
  GI50: 3.41 µM
  TGI: 8.89 µM
HCC 2998 [5]
  GI50: 2.5 µM
  TGI: 6.49 µM
SF-295
  GI50: 3.98 µM
  TGI: 18.6 µM
SF-539
  GI50: 2.76 µM
  TGI: 7.49 µM
U-251
  GI50: 2.7 µM
  TGI: 10.9 µM
UACC-257
  GI50: 4.9 µM
  TGI: 18 µM
SK-MEL-2
  GI50: 3.91 µM
  TGI: 40.1 µM
SK-MEL-28
  GI50: 7.59 µM
  TGI: 30.6 µM
OVCAR-5 [6]
  GI50: 3.6 µM
  TGI: 18.4 µM
CAKI-1 [7]
  GI50: 1.78 µM
  TGI: 3.51 µM
TK-10 [8]
  GI50: 3.54 µM
  TGI: 55.8 µM
[9]
  GI50: 3.3 µM
  TGI: > 100 µM
RPMI-8226
  LC50: > 100 µM
MOLT-4 [10]
  LC50: > 100 µM
HOP-62 [11]
  LC50: 59 µM
NCI-H23
  LC50: > 100 µM
NCI-H522
  LC50: > 100 µM
HOP-92 [12]
  LC50: 80.9 µM
HCT-116
  LC50: 31.6 µM
HCT-15 [13]
  LC50: > 100 µM
HT-29
  LC50: > 100 µM
KM12
  LC50: 26.9 µM
HCC 2998 [14]
  LC50: 29 µM
SF-268
  LC50: 40.7 µM
SNB-19
  LC50: 75.8 µM
SNB-75
  LC50: 47.2 µM
NCI/ADR-RES
  LC50: > 100 µM
OVCAR-8
  LC50: > 100 µM
OVCAR-5 [15]
  LC50: > 100 µM
CAKI-1 [16]
  LC50: 6.9 µM
TK-10 [17]
  LC50: > 100 µM
786-0
  LC50: > 100 µM
MCF7
  LC50: > 100 µM
BT-549
  LC50: 46.3 µM
T47D
  LC50: > 100 µM

## O=C(/C=C/c1cc2ccccc2[nH]c1=O)c1ccc(Cl)cc1
MOLT-4 [1]
  GI50: 3.11 µM
  TGI: > 100 µM
HOP-62 [2]
  GI50: 7.43 µM
  TGI: 44.2 µM
HOP-92 [3]
  GI50: 5.74 µM
  TGI: 50.5 µM
HCT-15 [4]
  GI50: 3.18 µM
  TGI: 20.2 µM
SW-620
  GI50: 3.38 µM
  TGI: 12.1 µM
HCC 2998 [5]
  GI50: 6.55 µM
  TGI: 22.3 µM
SF-295
  GI50: 4.57 µM
  TGI: 38.3 µM
SF-539
  GI50: 2.07 µM
  TGI: 8.02 µM
U-251
  GI50: 2.52 µM
  TGI: 11.4 µM
UACC-257
  GI50: 7.78 µM
  TGI: 46.9 µM
SK-MEL-2
  GI50: 8.55 µM
  TGI: 25.7 µM
SK-MEL-28
  GI50: 17.7 µM
  TGI: 72.5 µM
OVCAR-5 [6]
  GI50: 12.7 µM
  TGI: 97 µM
CAKI-1 [7]
  GI50: 1.6 µM
  TGI: 3.3 µM
TK-10 [8]
  GI50: 5.05 µM
  TGI: 20.8 µM
[9]
  GI50: 11.1 µM
  TGI: > 100 µM
RPMI-8226
  LC50: > 100 µM
MOLT-4 [10]
  LC50: > 100 µM
HOP-62 [11]
  LC50: > 100 µM
NCI-H23
  LC50: > 100 µM
NCI-H522
  LC50: 47.2 µM
HOP-92 [12]
  LC50: > 100 µM
HCT-116
  LC50: 66.5 µM
HCT-15 [13]
  LC50: > 100 µM
HT-29
  LC50: > 100 µM
KM12
  LC50: 98.9 µM
HCC 2998 [14]
  LC50: 59.6 µM
SF-268
  LC50: > 100 µM
SNB-19
  LC50: > 100 µM
SNB-75
  LC50: > 100 µM
NCI/ADR-RES
  LC50: > 100 µM
OVCAR-8
  LC50: 88.4 µM
OVCAR-5 [15]
  LC50: > 100 µM
CAKI-1 [16]
  LC50: 6.8 µM
TK-10 [17]
  LC50: 75.8 µM
786-0
  LC50: > 100 µM
MCF7
  LC50: > 100 µM
BT-549
  LC50: 97.6 µM
T47D
  LC50: > 100 µM
